What was measured:
Assay type in all cases: functional
HT-29 = experiment: Growth inhibition of human HT-29 cells assessed as cell growth at 10 uM incubated for 48 hrs by sulforhodamine B assay relative to control; conditions: HT-29, 48 h, read-out: Activity
Procedure, shortened: (§1)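 Run in the standard NCI 60-cell-line screen. Cells were exposed to drug for two days, and the read-out was sulforhodamine B staining. Compound was tested at a single final concentration of 10 µM in every line, and results are reported as growth percent.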

[1] = Growth inhibition of human COLO205 cells assessed as cell growth at 10 uM incubated for 48 hrs by sulforhodamine B assay relative to control; conditions: COLO 205, 48 h, read-out: Activity; procedure, shortened: as §1
SK-MEL-2 = experiment: Growth inhibition of human SK-MEL-2 cells assessed as cell growth at 10 uM incubated for 48 hrs by sulforhodamine B assay relative to control; conditions: SK-MEL-2, 48 h, read-out: Activity; procedure, shortened: as §1
[2] = Growth inhibition of human DU145 cells assessed as cell growth at 10 uM incubated for 48 hrs by sulforhodamine B assay relative to control; conditions: DU-145, 48 h, read-out: Activity; procedure, shortened: as §1
K562 = experiment: Growth inhibition of human K562 cells assessed as cell growth at 10 uM incubated for 48 hrs by sulforhodamine B assay relative to control; conditions: K562, 48 h, read-out: Activity; procedure, shortened: as §1
SR = experiment: Growth inhibition of human SR cells assessed as cell growth at 10 uM incubated for 48 hrs by sulforhodamine B assay relative to control; conditions: read-out: Activity; procedure, shortened: as §1
[3] = Growth inhibition of human HCT116 cells assessed as cell growth at 10 uM incubated for 48 hrs by sulforhodamine B assay relative to control; conditions: HCT-116, 48 h, read-out: Activity; procedure, shortened: as §1
[4] = Growth inhibition of human HOP92 cells assessed as cell growth at 10 uM incubated for 48 hrs by sulforhodamine B assay relative to control; conditions: HOP-92, 48 h, read-out: Activity
Procedure, shortened: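 Single-dose screen in the NCI 60-cell-line panel at one final concentration of 10 µM. Two-day drug exposure with a sulforhodamine B endpoint. Values are growth percent for each cell line.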

[5] = Growth inhibition of human SNB19 cells assessed as cell growth at 10 uM incubated for 48 hrs by sulforhodamine B assay relative to control; conditions: SNB-19, 48 h, read-out: Activity; procedure, shortened: as §1
[6] = Growth inhibition of human Caki1 cells assessed as cell growth at 10 uM incubated for 48 hrs by sulforhodamine B assay relative to control; conditions: CAKI-1, 48 h, read-out: Activity; procedure, shortened: as §1
[7] = Growth inhibition of human OVCAR3 cells assessed as cell growth at 10 uM incubated for 48 hrs by sulforhodamine B assay relative to control; conditions: OVCAR-3, 48 h, read-out: Activity; procedure, shortened: as §1
[8] = Growth inhibition of human TK10 cells assessed as cell growth at 10 uM incubated for 48 hrs by sulforhodamine B assay relative to control; conditions: TK-10, 48 h, read-out: Activity
Procedure, shortened: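 NCI 60-cell line standard protocol, one-dose screen: single final concentration 10 µM, 2-day drug exposure, sulforhodamine B (SRB) endpoint; read-out is growth percent relative to untreated control.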

[9] = Growth inhibition of human MOLT4 cells assessed as cell growth at 10 uM incubated for 48 hrs by sulforhodamine B assay relative to control; conditions: MOLT-4, 48 h, read-out: Activity; procedure, shortened: as §1
[10] = Growth inhibition of human SKOV3 cells assessed as cell growth at 10 uM incubated for 48 hrs by sulforhodamine B assay relative to control; conditions: SK-OV-3, 48 h, read-out: Activity; procedure, shortened: as §1
[11] = Growth inhibition of human HCT15 cells assessed as cell growth at 10 uM incubated for 48 hrs by sulforhodamine B assay relative to control; conditions: HCT-15, 48 h, read-out: Activity; procedure, shortened: as §1
[12] = Growth inhibition of human RPMI8226 cells assessed as cell growth at 10 uM incubated for 48 hrs by sulforhodamine B assay relative to control; conditions: RPMI-8226, 48 h, read-out: Activity; procedure, shortened: as §1
[13] = Growth inhibition of human PC3 cells assessed as cell growth at 10 uM incubated for 48 hrs by sulforhodamine B assay relative to control; conditions: PC-3, 48 h, read-out: Activity; procedure, shortened: as §1
SK-MEL-5 [14] = experiment: Growth inhibition of human SK-MEL-5 cells assessed as cell growth at 10 uM incubated for 48 hrs by sulforhodamine B assay relative to control; conditions: SK-MEL-5, 48 h, read-out: Activity; procedure, shortened: as §1
[15] = Growth inhibition of human MOLT4 cells incubated for 48 hrs by sulforhodamine B assay; conditions: MOLT-4, 48 h
Procedure, shortened: (§2)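 NCI 60-cell-line panel, standard protocol. Cells exposed to compound for two days, growth read by sulforhodamine B staining. Tested at five 10-fold dilutions, top concentration 100 µM, to give dose-response curves.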

[16] = Growth inhibition of human HL-60(TB) cells incubated for 48 hrs by sulforhodamine B assay; conditions: HL-60, 48 h; procedure, shortened: as §2
[17] = Growth inhibition of human DU145 cells incubated for 48 hrs by sulforhodamine B assay; conditions: DU-145, 48 h; procedure, shortened: as §2
ACHN = experiment: Growth inhibition of human ACHN cells incubated for 48 hrs by sulforhodamine B assay; procedure, shortened: as §2
[18] = Growth inhibition of human Hs 578T cells incubated for 48 hrs by sulforhodamine B assay
[19] = Growth inhibition of human RXF393 cells incubated for 48 hrs by sulforhodamine B assay; conditions: RXF 393, 48 h
Procedure, shortened: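 Run in the NCI 60-cell-line protocol, with 2-day drug exposure and sulforhodamine B read-out. Dose-response testing used five 10-fold dilutions starting from a high concentration of 100 µM.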

[20] = Growth inhibition of human SNB19 cells incubated for 48 hrs by sulforhodamine B assay; conditions: SNB-19, 48 h
Procedure, shortened: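 Tested in the standard NCI 60-cell-line protocol with two-day drug exposure and a sulforhodamine B endpoint. Compounds were first screened at a single final concentration of 10 µM, reported as growth percent. They were then run as five 10-fold dilutions starting from a high concentration of 100 µM to give dose-response curves.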

[21] = Growth inhibition of human SF539 cells incubated for 48 hrs by sulforhodamine B assay; conditions: SF-539, 48 h; procedure, shortened: as §2
SK-MEL-5 [22] = experiment: Growth inhibition of human SK-MEL-5 cells incubated for 48 hrs by sulforhodamine B assay; conditions: SK-MEL-5, 48 h; procedure, shortened: as §2
Malme-3M = experiment: Growth inhibition of human MALME-3M cells incubated for 48 hrs by sulforhodamine B assay; procedure, shortened: as §2
[23] = read-out: pLC50 (the source's name) (converted)

CC(C)[C@@]12C[C@@H](NC(=O)CF)[C@@](C)(O1)[C@@H]1CC[C@@H](C)[C@H]1[C@@H]2OC(=O)/C=C/c1ccccc1
growth at 10 µM (HT-29): 109% | growth at 10 µM [1]: 103% | growth at 10 µM (SK-MEL-2): 117% | growth at 10 µM [2]: 115% | growth at 10 µM (K562): 106% | growth at 10 µM (SR): 85.5% | growth at 10 µM [3]: 87.4% | growth at 10 µM [4]: 75.8% | growth at 10 µM [5]: 104% | growth at 10 µM [6]: 80.9% | growth at 10 µM [7]: 115% | growth at 10 µM [8]: 104% | growth at 10 µM [9]: 96.5% | growth at 10 µM [10]: 91.3% | growth at 10 µM [11]: 103% | growth at 10 µM [12]: 94.3% | growth at 10 µM [13]: 84% | growth at 10 µM (SK-MEL-5 [14]): 110%

CC(C)[C@@]12C[C@@H](NC(=O)CO)[C@@](C)(O1)[C@@H]1CC[C@@H](C)[C@H]1[C@@H]2OC(=O)/C=C/C1CCCCC1
growth at 10 µM (HT-29): 97.4% | growth at 10 µM [1]: 113% | GI50 [15]: > 44.7 µM | LC50 [15]: > 44.7 µM | TGI ([15]; read-out: pTGI (converted)): > 44.7 µM | growth at 10 µM (SK-MEL-2): 99.2% | growth at 10 µM [2]: 116% | growth at 10 µM (K562): 96.5% | growth at 10 µM (SR): 93.2% | growth at 10 µM [3]: 103% | growth at 10 µM [4]: 120% | growth at 10 µM [5]: 103% | GI50 [16]: > 44.7 µM | CC50 [16, 23]: > 44.7 µM | TGI ([16]; read-out: pTGI (converted)): > 44.7 µM | growth at 10 µM [6]: 88.7% | GI50 [17]: > 44.7 µM | CC50 [17, 23]: > 44.7 µM | TGI ([17]; read-out: pTGI (converted)): > 44.7 µM | growth at 10 µM [7]: 110% | growth at 10 µM [8]: 94.1% | growth at 10 µM [9]: 98% | GI50 (ACHN): 17 µM | LC50 (concentration killing 50% of cells) (ACHN): > 44.7 µM | TGI (ACHN; read-out: pTGI (converted)): > 44.7 µM | GI50 ([18]; read-out: GI50): 6.17 µM | GI50 ([18]; read-out: pGI50 (converted)): 6.17 µM | CC50 [18, 23]: > 44.7 µM | TGI ([18]; read-out: pTGI (converted)): 18.6 µM | GI50 [19]: 13.8 µM | CC50 [19, 23]: > 44.7 µM | TGI ([19]; read-out: pTGI (converted)): > 44.7 µM | GI50 [20]: > 44.7 µM | CC50 [20, 23]: > 44.7 µM | TGI ([20]; read-out: pTGI (converted)): > 44.7 µM | GI50 [21]: > 44.7 µM | LC50 [21]: > 44.7 µM | TGI ([21]; read-out: pTGI (converted)): > 44.7 µM | growth at 10 µM [10]: 103% | growth at 10 µM [11]: 102% | growth at 10 µM [12]: 134% | GI50 (SK-MEL-5 [22]): > 44.7 µM | LC50 (SK-MEL-5 [22]): > 44.7 µM | TGI (SK-MEL-5 [22]; read-out: pTGI (converted)): > 44.7 µM | growth at 10 µM [13]: 106% | growth at 10 µM (SK-MEL-5 [14]): 99.3% | GI50 (Malme-3M): > 44.7 µM | LC50 (Malme-3M): > 44.7 µM | TGI (Malme-3M; read-out: pTGI (converted)): > 44.7 µM
